Usually inhibition stands for the drop in the measured response relative to a control, in per cent.

In all, about 330,000 compounds went through this assay and about 2,000 (0.61%) were called active. The sample holds actives, similar compounds and a random draw of the others, so the mix is not that of the screen.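 How the source made its calls: active means inhibition above that plate's mean sample inhibition plus 3 SD (cut at about 26% in these data); inactive means the rest.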

This assay is described as follows: nonselective Gq signaling inhibition in CHO cells – cell-based, fluorescence, Fluo-8 calcium dye, counter-screen for OX1R antagonist project, primary screen (AID 463079).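 Further: 0% = ATP-challenged DMSO wells and 100% = DMSO wells without ATP.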 As to conditions: parental CHO-K1, ATP-induced calcium, Fluo-8 fluorescence; at 5.6 µM; active compounds read high. In a few lines:
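Assay system: untransfected parental CHO cell line. Also added: ATP agonist challenge. Dosing: one dose, 5.6 µM nominal. Measured by: Fluo-8 fluorescence. Read-out: % inhibition. Benchmarks: ATP wells versus no-ATP DMSO wells. Repeats: no replicates.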
(A counterscreen serves to expose hits that act by an unwanted route or on another target.)
Regarding `COC(=O)CNS(=O)(=O)c1ccc(OC)cc1`, the inhibition is 4.49% (inactive). The result for `COCCCN1C(=O)C(=O)/C(=C(/O)c2ccc(S(=O)(=O)N3CCOCC3)cc2)C1c1ccc(F)cc1` (stereo not given) reads 14.2% (inactive); that for `COc1ccccc1NC(=O)/C=C/C(N)=O`, -0.46% (inactive). As for `CCOC(=O)c1sc(NC(=O)CSc2nc(C)cc(C(F)(F)F)n2)c(C#N)c1C`, the figure is 4.56% (inactive); as for `CCCOC(=O)c1[nH]c2c(c1C)C(=O)CC(c1cc(OC)c(OC)c(OC)c1)C2` (stereo not given), 33.7% (active). Turning to `O=C(/C=C/c1ccc2c(c1)OCCO2)c1ccc(O)cc1`, the inhibition was 3.62% (inactive). Take `c1ccc2c(c1)OCC(CNc1ncnc3nc[nH]c13)O2` (stereo not given): the inhibition is 76% (active). As for `Cc1nnc(SCC(=O)N2c3ccccc3C(C)(c3ccc(Cl)cc3)CC2(C)C)s1` (stereo not given), the figure is -18.2% (inactive); as for `CN1CCc2nc(SC(C(=O)O)c3ccccc3)c(C#N)c(-c3cccs3)c2C1` (stereo not given), -2.58% (inactive); as for `Cc1cccc(C(=O)OCC(=O)Nc2sc3c(c2C#N)CCC3)c1`, -1.94% (inactive). As for `COc1cc(C2OC(c3cc(OC)c(OC)c(OC)c3)C(C)C2C)cc(OC)c1OC` (stereo not given), the figure is -16.8% (inactive); as for `CSCCC(C(=O)NC1=NCCS1)N1C(=O)c2ccccc2C1=O` (stereo not given), 1.01% (inactive). The result for `COc1ccc(-c2nnc(SCC(=O)c3ccc4c(c3)OCCO4)o2)cc1` reads -4.45% (inactive).

On to `S=C(NCCC1=CCCCC1)Nc1ccccc1`, for which the inhibition is 6.17% (inactive). On to `CC1(C)CC[C@]2(C(=O)O)CC[C@]3(C)C(=CCC4[C@@]5(C)CC[C@H](O)C(C)(C)C5[C@H](O)C[C@]43C)[C@@H]2C1` (stereo not given in full), for which the inhibition is -9.31% (inactive). Regarding `O=C(Nc1cccc([N+](=O)[O-])c1)c1ccc2c(c1)OCO2`, the inhibition was -1.24% (inactive).

Turning to `CC1(C)C2CCC1(C)C(OC(=O)CCn1ccnc1)C2` (stereo not given), the inhibition was -13.9% (inactive). For `CSc1nsc(NC(=O)Nc2ccccc2)n1`, the inhibition was 18.8% (inactive). The result for `CCN(CC)c1ccc(/C=N/NC(=O)c2cnccn2)c(O)c1` reads 43.5% (active); that for `CC(C)Sc1nnc([C@H](Cc2ccccc2)NC(=O)OC(C)(C)C)o1`, -15.8% (inactive); that for `COC(=O)c1ccccc1Sc1c(/C=N/OCc2ccc(Cl)cc2)c(C(F)(F)F)nn1C`, -7.11% (inactive). As to `O=C(c1ccccc1Cl)N(Cc1ccccc1F)N1C(=O)CCCC1=O`, the inhibition was 6.42% (inactive).

With `CCOC(=O)N1CCN(C(=O)C2CCN(c3ncnc4c3sc3cccc(F)c34)CC2)CC1`, the inhibition is 37.1% (active).

As to `COc1ccc(NC(=O)c2ccccc2[N+](=O)[O-])cc1OC`, the inhibition is -4.31% (inactive). The result for `COc1cc(CC(=O)NCc2cccs2)cc(OC)c1OC` reads -12.1% (inactive).

The values above are taken from PubChem BioAssay AID463079 (The Scripps Research Institute Molecular Screening Center, 2010).
